Source: ChEMBL document CHEMBL1949580, “Multi-component synthesis and in vitro and in vivo anticancer activity of novel arylmethylene bis-isoxazolo[4,5-b]pyridine-N-oxides” (Eur J Med Chem, 2012)
Values after ≈ are worked out from the molar mass of the structure shown.

Tests used:
[1] = Anticancer activity against […] xenografted in Swiss albino mouse liquid tumor model assessed as host survival at 5 mg/kg, ip qd for 9 days (reference value: 13.7 +/- 0.03 days); type: functional, Ehrlich; settings: route intraperitoneal
[2] = tested on: Mus musculus; experiment: Toxicity in human EAC cells xenografted Swiss albino mouse liquid tumor model assessed as change in neutrophil cell count at 5 mg/kg, ip qd for 9 days (reference value: 73 +/- 1.25 %); type: organism-based, Ehrlich; parameters: dose 5 mg/kg, route intraperitoneal; settings: in vivo, 216 h
[3] = tested on: Mus musculus; experiment: Toxicity in human EAC cells xenografted Swiss albino mouse liquid tumor model assessed as change in monocytes cell count at 10 mg/kg, ip qd for 9 days (reference value: 2.4 +/- 0.12 %); type: organism-based, Ehrlich; parameters: dose 10 mg/kg, route intraperitoneal; settings: in vivo, 216 h
[4] = tested on: Mus musculus; experiment: Toxicity in […] xenografted Swiss albino mouse liquid tumor model assessed as change in monocytes cell count at 5 mg/kg, ip qd for 9 days (reference value: 2.4 +/- 0.12 %); type: organism-based, Ehrlich; parameters: dose 5 mg/kg, route intraperitoneal; settings: in vivo, 216 h
[5] = tested on: Mus musculus; experiment: Toxicity in human EAC cells xenografted Swiss albino mouse liquid tumor model assessed as change in RBC cell count at 5 mg/kg, ip qd for 9 days (reference value: 2.74 +/- 0.081 million/mm3); type: organism-based, Ehrlich; parameters: dose 5 mg/kg, route intraperitoneal; settings: in vivo, 216 h
[6] = tested on: Mus musculus; experiment: Toxicity in human EAC cells xenografted Swiss albino mouse liquid tumor model assessed as change in lymphocyte cell count at 5 mg/kg, ip qd for 9 days (reference value: 23 +/- 0.567 %); type: organism-based, Ehrlich; parameters: dose 5 mg/kg, route intraperitoneal; settings: in vivo, 216 h
[7] = tested on: Mus musculus; experiment: Toxicity in human EAC cells xenografted Swiss albino mouse liquid tumor model assessed as change in lymphocyte cell count at 10 mg/kg, ip qd for 9 days (reference value: 23 +/- 0.567 %); type: organism-based, Ehrlich; parameters: dose 10 mg/kg, route intraperitoneal; settings: in vivo, 216 h
[8] = Anticancer activity against […] xenografted in Swiss albino mouse liquid tumor model assessed as increase in host lifespan at 10 mg/kg, ip qd for 9 days measured after 14 days; type: functional, Ehrlich; settings: route intraperitoneal
[9] = tested on: Mus musculus; experiment: Toxicity in human EAC cells xenografted Swiss albino mouse liquid tumor model assessed as change in neutrophil cell count at 10 mg/kg, ip qd for 9 days (reference value: 73 +/- 1.25 %); type: organism-based, Ehrlich; parameters: dose 10 mg/kg, route intraperitoneal; settings: in vivo, 216 h
[10] = Anticancer activity against […] xenografted in Swiss albino mouse liquid tumor model assessed as packed cell volume at 5 mg/kg, ip qd for 9 days measured after 14 days by trypan blue staining (reference value: 2.75 +/- 0.49 mm); type: functional, Ehrlich; settings: route intraperitoneal
Procedure, shortened: (§1)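 EAC cells (0.2 mL of 2 × 10⁶ cells/mouse) injected ip on day 0. Daily ip dosing began 24 h later. Ten mice per group. Tumor volume, packed cell volume and viable tumor cell count read by Trypan blue method, alongside body weight. Values are mean ± SEM versus tumor control. Cisplatin 5 mg/kg served as the positive control.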

[11] = tested on: HeLa; experiment: Cytotoxicity against human HeLa cells after 48 hrs by MTT assay; type: functional, cell-based
Procedure, shortened: (§2)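 Cells in medium with 10% FBS, 5% CO₂, 37 °C, seeded from a 1 × 10⁵ cells/mL suspension. Test solutions from DMSO stocks (final <1% DMSO) added after 24 h. Exposure 48 h, then MTT 2.5 mg/mL for 2 h, formazan dissolved in DMSO, read at 490 nm. IC₅₀ is 50% OD reduction versus untreated, from dose-response curves. Mean of three independent determinations.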

[12] = Antitumor activity against […] xenografted in Swiss albino mouse liquid tumor model assessed as change in body weight at 10 mg/kg, ip qd for 9 days measured after 14 days (reference value: 12.2 +/- 0.75 g); type: functional, Ehrlich; settings: route intraperitoneal; procedure, shortened: as §1
[13] = Cytotoxicity against […] after 48 hrs by MTT assay; type: functional, cell-based; settings: Mus musculus, Ehrlich; procedure, shortened: as §2
[14] = Anticancer activity against […] xenografted in Swiss albino mouse liquid tumor model assessed as packed cell volume at 10 mg/kg, ip qd for 9 days measured after 14 days by trypan blue staining (reference value: 2.75 +/- 0.49 mm); type: functional, Ehrlich; settings: route intraperitoneal; procedure, shortened: as §1
[15] = tested on: Mus musculus; experiment: Toxicity in human EAC cells xenografted Swiss albino mouse liquid tumor model assessed as change hemoglobin level at 5 mg/kg, ip qd for 9 days (reference value: 5.75 +/- 0.655 mg); type: organism-based, Ehrlich; parameters: dose 5 mg/kg, route intraperitoneal; settings: in vivo, 216 h
[16] = tested on: MCF7; experiment: Cytotoxicity against human MCF7 cells after 48 hrs by MTT assay; type: functional, cell-based; settings: MCF7, 48 h; procedure, shortened: as §2
[17] = tested on: Mus musculus; experiment: Toxicity in […] xenografted Swiss albino mouse liquid tumor model assessed as change hemoglobin level at 10 mg/kg, ip qd for 9 days (reference value: 5.75 +/- 0.655 mg); type: organism-based, Ehrlich; parameters: dose 10 mg/kg, route intraperitoneal; settings: in vivo, 216 h
[18] = Anticancer activity against […] xenografted in Swiss albino mouse liquid tumor model assessed as tumor volume at 5 mg/kg, ip qd for 9 days measured after 14 days (reference value: 12.1 +/- 0.89 mL); type: functional, Ehrlich; settings: route intraperitoneal; procedure, shortened: as §1
[19] = tested on: Mus musculus; experiment: Toxicity in […] xenografted Swiss albino mouse liquid tumor model assessed as change WBC cell count at 5 mg/kg, ip qd for 9 days (reference value: 20.6 +/- 0.545 10^3/mm3); type: organism-based, Ehrlich; parameters: dose 5 mg/kg, route intraperitoneal; settings: in vivo, 216 h
[20] = Anticancer activity against […] xenografted in Swiss albino mouse liquid tumor model assessed as tumor volume at 10 mg/kg, ip qd for 9 days measured after 14 days (reference value: 12.1 +/- 0.89 mL); type: functional, Ehrlich; settings: route intraperitoneal; procedure, shortened: as §1
[21] = Anticancer activity against […] xenografted in Swiss albino mouse liquid tumor model assessed as host survival at 10 mg/kg, ip qd for 9 days (reference value: 13.7 +/- 0.03 days); type: functional, Ehrlich; settings: route intraperitoneal
[22] = Anticancer activity against […] xenografted in Swiss albino mouse liquid tumor model assessed as increase in host lifespan at 5 mg/kg, ip qd for 9 days measured after 14 days; type: functional, Ehrlich; settings: route intraperitoneal
[23] = tested on: Mus musculus; experiment: Toxicity in […] xenografted Swiss albino mouse liquid tumor model assessed as change WBC cell count at 10 mg/kg, ip qd for 9 days (reference value: 20.6 +/- 0.545 10^3/mm3); type: organism-based, Ehrlich; parameters: dose 10 mg/kg, route intraperitoneal; settings: in vivo, 216 h
[24] = tested on: Mus musculus; experiment: Toxicity in human EAC cells xenografted Swiss albino mouse liquid tumor model assessed as change in RBC cell count at 10 mg/kg, ip qd for 9 days (reference value: 2.74 +/- 0.081 million/mm3); type: organism-based, Ehrlich; parameters: dose 10 mg/kg, route intraperitoneal; settings: in vivo, 216 h
[25] = Antitumor activity against […] xenografted in Swiss albino mouse liquid tumor model assessed as change in body weight at 5 mg/kg, ip qd for 9 days measured after 14 days (reference value: 12.2 +/- 0.75 g); type: functional, Ehrlich; settings: route intraperitoneal; procedure, shortened: as §1
[26] = Anticancer activity against […] xenografted in Swiss albino mouse liquid tumor model assessed as viable tumor cells per 10^7 cells at 5 mg/kg, ip qd for 9 days measured after 14 days by trypan blue staining (reference value: 6.39 +/- 0.51 10^7/mL); type: functional, Ehrlich; settings: route intraperitoneal; procedure, shortened: as §1
[27] = Anticancer activity against […] xenografted in Swiss albino mouse liquid tumor model assessed as viable tumor cells per 10^7 cells at 10 mg/kg, ip qd for 9 days measured after 14 days by trypan blue staining (reference value: 6.39 +/- 0.51 10^7/mL); type: functional, Ehrlich; settings: route intraperitoneal; procedure, shortened: as §1

Cc1noc2c(C(c3ccccc3)c3c(-c4ccccc4O)c[n+]([O-])c4c(C)noc34)c(-c3ccccc3O)c[n+]([O-])c12
MST [1]: 14.8 days | Activity [2]: 65% | Activity [3]: 1.9% | Activity [4]: 2.3% | Activity [5]: 2.72 million/mm3 | Activity [6]: 26% | Activity [7]: 40% | Activity [8]: 31.38% | Activity [9]: 51% | Activity [10]: 2.13 mm | IC50 [11]: 32.8 µg/mL (≈ 57.3 µM) | Activity [12]: 8.89 g | IC50 [13]: 36.3 µg/mL (≈ 63.4 µM) | Activity [14]: 1.69 mm | Activity [15]: 5.96 mg | IC50 [16]: 33.5 µg/mL (≈ 58.6 µM) | Activity [17]: 7.02 mg | Activity [18]: 10.69 mL | Activity [19]: 19.9 ×10³ /mm3 | Activity [20]: 8.29 mL | MST [21]: 18 days | Activity [22]: 8.02% | Activity [23]: 18.8 ×10³ /mm3 | Activity [24]: 3.3 million/mm3 | Activity [25]: 11 g | Activity [26]: 5.21 ×10⁷ /ml | Activity [27]: 4.07 ×10⁷ /ml

COc1ccccc1C(c1c(-c2ccccc2)c[n+]([O-])c2c(C)noc12)c1c(-c2ccccc2)c[n+]([O-])c2c(C)noc12
IC50 [11]: 65.5 µg/mL (≈ 115 µM) | IC50 [13]: 51.8 µg/mL (≈ 90.9 µM) | IC50 [16]: 57.3 µg/mL (≈ 101 µM)

Cc1noc2c(C(c3ccccc3Cl)c3c(-c4ccccc4)c[n+]([O-])c4c(C)noc34)c(-c3ccccc3)c[n+]([O-])c12
IC50 [11]: 79 µg/mL (≈ 137 µM) | IC50 [13]: 70.4 µg/mL (≈ 122 µM) | IC50 [16]: 72.1 µg/mL (≈ 125 µM)

Cc1ccc(-c2c[n+]([O-])c3c(C)noc3c2C(c2ccccc2)c2c(-c3ccc(C)cc3)c[n+]([O-])c3c(C)noc23)cc1
IC50 [11]: 42 µg/mL (≈ 73.9 µM) | IC50 [13]: 48.4 µg/mL (≈ 85.2 µM) | IC50 [16]: 44.3 µg/mL (≈ 77.9 µM)

Cc1noc2c(C(c3ccccc3)c3c(-c4ccccc4)c[n+]([O-])c4c(C)noc34)c(-c3ccccc3)c[n+]([O-])c12
MST [1]: 16.4 days | Activity [2]: 54% | Activity [3]: 1.6% | Activity [4]: 2% | Activity [5]: 3.02 million/mm3 | Activity [6]: 31% | Activity [7]: 49% | Activity [8]: 61.31% | Activity [9]: 39% | Activity [10]: 1.25 mm | IC50 [11]: 28.6 µg/mL (≈ 52.9 µM) | Activity [12]: 7.7 g | IC50 [13]: 26.6 µg/mL (≈ 49.2 µM) | Activity [14]: 0.94 mm | Activity [15]: 8.08 mg | IC50 [16]: 31.9 µg/mL (≈ 59 µM) | Activity [17]: 9.3 mg | Activity [18]: 7.61 mL | Activity [19]: 18.48 ×10³ /mm3 | Activity [20]: 4.5 mL | MST [21]: 22.1 days | Activity [22]: 19.7% | Activity [23]: 13.92 ×10³ /mm3 | Activity [24]: 3.88 million/mm3 | Activity [25]: 10.41 g | Activity [26]: 4.05 ×10⁷ /ml | Activity [27]: 3.27 ×10⁷ /ml

Cc1noc2c(C(c3ccc(Cl)cc3)c3c(-c4ccccc4)c[n+]([O-])c4c(C)noc34)c(-c3ccccc3)c[n+]([O-])c12
IC50 [11]: 70.7 µg/mL (≈ 123 µM) | IC50 [13]: 60.6 µg/mL (≈ 105 µM) | IC50 [16]: 74.3 µg/mL (≈ 129 µM)

Cc1noc2c(C(c3ccccc3)c3c(-c4ccc(Cl)cc4)c[n+]([O-])c4c(C)noc34)c(-c3ccc(Cl)cc3)c[n+]([O-])c12
IC50 [11]: 70.2 µg/mL (≈ 115 µM) | IC50 [13]: 78.3 µg/mL (≈ 129 µM) | IC50 [16]: 79 µg/mL (≈ 130 µM)

Cc1noc2c(C(c3ccccc3)c3c(-c4ccc([N+](=O)[O-])cc4)c[n+]([O-])c4c(C)noc34)c(-c3ccc([N+](=O)[O-])cc3)c[n+]([O-])c12
IC50 [11]: 80 µg/mL (≈ 127 µM) | IC50 [13]: 75.5 µg/mL (≈ 120 µM) | IC50 [16]: 76.2 µg/mL (≈ 121 µM)

COc1ccc(-c2c[n+]([O-])c3c(C)noc3c2C(c2ccccc2)c2c(-c3ccc(OC)cc3)c[n+]([O-])c3c(C)noc23)cc1
IC50 [11]: 47.9 µg/mL (≈ 79.8 µM) | IC50 [13]: 41.7 µg/mL (≈ 69.4 µM) | IC50 [16]: 46 µg/mL (≈ 76.5 µM)

Cc1ccccc1C(c1c(-c2ccccc2)c[n+]([O-])c2c(C)noc12)c1c(-c2ccccc2)c[n+]([O-])c2c(C)noc12
IC50 [11]: 62.4 µg/mL (≈ 113 µM) | IC50 [13]: 65.1 µg/mL (≈ 117 µM) | IC50 [16]: 60.7 µg/mL (≈ 109 µM)
